The source made the active and inactive calls. No cut-off for these calls is given here.
How the values were obtained:
[1] = biological target: T1, 1-deoxy-D-xylulose 5-phosphate reductoisomerase (Escherichia coli K-12) (UniProt P45568); assay: Inhibition of His-tagged Escherichia coli DXR at 20 uM pre-incubated for 2 mins before reaction initiation in presence of 160 uM NADPH in absence of 0.01% Triton X100
T1 sequence (whole entry): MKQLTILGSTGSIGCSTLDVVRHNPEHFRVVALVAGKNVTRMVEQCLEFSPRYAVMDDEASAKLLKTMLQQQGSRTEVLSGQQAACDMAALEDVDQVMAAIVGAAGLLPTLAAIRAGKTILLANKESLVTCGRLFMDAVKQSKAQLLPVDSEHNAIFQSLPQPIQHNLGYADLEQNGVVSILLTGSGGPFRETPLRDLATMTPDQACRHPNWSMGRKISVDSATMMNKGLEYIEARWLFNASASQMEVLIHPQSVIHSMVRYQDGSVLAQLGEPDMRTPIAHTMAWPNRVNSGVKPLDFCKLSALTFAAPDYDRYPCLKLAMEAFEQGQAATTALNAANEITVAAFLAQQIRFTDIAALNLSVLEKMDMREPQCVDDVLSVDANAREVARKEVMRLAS
Procedure, shortened: (§1)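 His-tagged E. coli DXR at 37 °C in 50 mM Tris/HCl pH 7.5 with 3 mM MgCl2 and 2 mM DTT. Enzyme preincubated 2 min with inhibitor and 480 µM DXP, then started with NADPH (160 µM final). Run with or without 0.01% Triton X100. Final DMSO 0.4% (v/v). IC50 taken from % residual activity vs log[inhibitor]; otherwise % inhibition at 20 µM.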

[2] = biological target: T2, Malate dehydrogenase (Thermus thermophilus) (UniProt P10584); assay: Inhibition of Thermus flavus MDH at 50 uM pre-incubated for 4 mins before reaction initiation in presence of OAA and NAPH in absence of 0.01% Triton X100 by UV-Vis spectrophotometry
T2 sequence (whole entry): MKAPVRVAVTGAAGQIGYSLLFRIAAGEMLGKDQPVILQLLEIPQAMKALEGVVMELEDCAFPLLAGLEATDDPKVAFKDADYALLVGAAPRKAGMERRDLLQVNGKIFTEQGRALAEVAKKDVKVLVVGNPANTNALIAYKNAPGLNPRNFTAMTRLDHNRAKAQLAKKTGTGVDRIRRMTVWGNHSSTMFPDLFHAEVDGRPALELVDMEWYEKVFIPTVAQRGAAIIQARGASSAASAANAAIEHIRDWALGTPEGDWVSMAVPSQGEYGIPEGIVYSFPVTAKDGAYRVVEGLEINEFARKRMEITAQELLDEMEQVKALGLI
Procedure, shortened: (§2)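 MDH in 50 mM Tris/HCl pH 7.5 at 37 °C. Preincubated 4 min with inhibitor, with or without 0.01% (w/v) Triton X100. Reaction started by successive addition of oxaloacetate (250 µM final) and NADH (160 µM final). Initial rates followed as A340 decrease. At least duplicate; 0.4% DMSO final.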

[3] = biological target: T1, 1-deoxy-D-xylulose 5-phosphate reductoisomerase (Escherichia coli K-12); assay: Inhibition of His-tagged Escherichia coli DXR at 20 uM pre-incubated for 2 mins before reaction initiation in presence of 160 uM NADPH in presence of 0.01% Triton X100; procedure, shortened: as §1
[4] = biological target: T1, 1-deoxy-D-xylulose 5-phosphate reductoisomerase (Escherichia coli K-12); assay: Inhibition of His-tagged Escherichia coli DXR at 6 uM pre-incubated for 2 mins before reaction initiation in presence of 160 uM NADPH
Procedure, shortened: (§3)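 H-DXR in 50 mM Tris/HCl pH 7.5, 3 mM MgCl2, 2 mM DTT, 37 °C. Enzyme preincubated 2 min with inhibitor at 6 µM, with or without NADPH (160 µM). Reaction started by DXP (480 µM final) to measure residual activity.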

[5] = biological target: T2, Malate dehydrogenase (Thermus thermophilus); assay: Inhibition of Thermus flavus MDH at 10 uM pre-incubated for 4 mins before reaction initiation in presence of OAA and NAPH in presence of 0.01% Triton X100 by UV-Vis spectrophotometry; procedure, shortened: as §2
[6] = biological target: T1, 1-deoxy-D-xylulose 5-phosphate reductoisomerase (Escherichia coli K-12); assay: Inhibition of His-tagged Escherichia coli DXR at 6 uM pre-incubated for 2 mins before reaction initiation in absence of 160 uM NADPH; procedure, shortened: as §3
Malate dehydrogenase [7] = biological target: T3, Malate dehydrogenase (Thermus thermophilus, UniProt P10584); assay: Inhibition of Thermus flavus MDH pre-incubated for 4 mins before reaction initiation in presence of OAA and NAPH in absence of 0.01% Triton X100 by UV-Vis spectrophotometry; procedure, shortened: as §2
T3 sequence (P10584 whole entry): T2 sequence (whole entry)

[8] = biological target: T4, 1-deoxy-D-xylulose 5-phosphate reductoisomerase (Escherichia coli K-12, UniProt P45568); assay: Inhibition of His-tagged Escherichia coli DXR pre-incubated for 2 mins before reaction initiation in presence of 160 uM NADPH in absence of 0.01% Triton X100
T4 sequence (P45568 whole entry): T1 sequence (whole entry)

[9] = biological target: T2, Malate dehydrogenase (Thermus thermophilus); assay: Inhibition of Thermus flavus MDH at 50 uM pre-incubated for 4 mins before reaction initiation in presence of OAA and NAPH in presence of 0.01% Triton X100 by UV-Vis spectrophotometry; procedure, shortened: as §2
[10] = biological target: T4, 1-deoxy-D-xylulose 5-phosphate reductoisomerase
[11] = biological target: T1, 1-deoxy-D-xylulose 5-phosphate reductoisomerase (Escherichia coli K-12); conditions: 1 to 8 uM
[12] = biological target: T4, 1-deoxy-D-xylulose 5-phosphate reductoisomerase; assay: Inhibition of His-tagged Escherichia coli DXR pre-incubated for 2 mins before reaction initiation in presence of 160 uM NADPH in presence of 0.01% Triton X100; procedure, shortened: as §1
Malate dehydrogenase [13] = biological target: T3, Malate dehydrogenase; assay: Inhibition of Thermus flavus MDH pre-incubated for 4 mins before reaction initiation in presence of OAA and NAPH in presence of 0.01% Triton X100 by UV-Vis spectrophotometry; procedure, shortened: as §2
[14] = Lipophilicity, log P of the compound; assay type: physicochemical; conditions: octanol/water
Escherichia coli [15] = assay: Antimicrobial activity against Escherichia coli XL1 Blue at 800 nmol/4 uL by paper disc diffusion method; assay type: functional
Procedure, shortened: (§4)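 Paper disc diffusion on E. coli XL1 Blue. Discs impregnated with compound dissolved in DMSO (4 µL): 400 nmol in the initial screen, then 200 to 800 nmol. Read-out is the diameter of the growth inhibition zone (mm).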

Escherichia coli [16] = assay: Antimicrobial activity against Escherichia coli XL1 Blue at 400 nmol/4 uL by paper disc diffusion method; assay type: functional; procedure, shortened: as §4
[17] = biological target: T1, 1-deoxy-D-xylulose 5-phosphate reductoisomerase (Escherichia coli K-12); conditions: 10 uM
[18] = biological target: T1, 1-deoxy-D-xylulose 5-phosphate reductoisomerase (Escherichia coli K-12); assay: Inhibition of His-tagged Escherichia coli DXR at 10 uM pre-incubated for 2 mins before reaction initiation in presence of 160 uM NADPH

Structure (SMILES): O=C(O)CN1C(=O)/C(=C/c2ccccc2)SC1=S
- inhibition [1]: < 5%
- inhibition [2]: < 5%

Structure (SMILES): Cc1ccc(Oc2ccc(NC(=O)CN3C(=O)/C(=C/c4cccc(O)c4O)SC3=S)cc2)cc1
- inhibition [3]: < 5%
- inhibition [4]: 38%
- inhibition [5]: < 5%
- inhibition [6]: 60%
- IC50 (Malate dehydrogenase [7]): 1 µM
- IC50 [8]: 3.6 µM

Structure (SMILES): O=C(CN1C(=O)/C(=C/c2cccc(O)c2O)SC1=S)Nc1ccc(Oc2ccc(Cl)cc2)cc1
- inhibition [3]: < 5%
- inhibition [4]: 43%
- inhibition [5]: < 5%
- inhibition [6]: 63%
- IC50 (Malate dehydrogenase [7]): 0.7 µM
- IC50 [8]: 3.3 µM

Structure (SMILES): O=C(CN1C(=O)/C(=C/c2ccc(O)c(O)c2)SC1=S)Nc1ccc(Oc2ccc(Cl)cc2)cc1
- inhibition [9]: < 5%
- inhibition [3]: < 5%
- inhibition [4]: 41%
- inhibition [6]: 64%
- IC50 (Malate dehydrogenase [7]): 0.5 µM
- IC50 [8]: 3.2 µM

Structure (SMILES): O=C(O)CN1C(=O)/C(=C/c2ccc(O)c(O)c2)SC1=S
- Ki [10]: 7.7 µM
- alphaKi [11]: 3 µM
- inhibition [4]: 41%
- IC50 [12]: 4.4 µM
- IC50 (Malate dehydrogenase [13]): 15 µM
- inhibition [6]: 61%
- IC50 (Malate dehydrogenase [7]): 4.7 µM
- logP [14]: 1
- IC50 [8]: 3.1 µM

Structure (SMILES): O=C(CN1C(=O)/C(=C/c2ccc(O)cc2O)SC1=S)Nc1ccc(Oc2ccc(Cl)cc2)cc1
- inhibition [5]: < 5%
- IC50 (Malate dehydrogenase [7]): 1.3 µM
- IC50 [8]: 58 µM

Structure (SMILES): O=C(CN1C(=O)/C(=C/c2ccc(O)c(O)c2)SC1=S)NO
- inhibition [11]: Active
- inhibition [9]: 53%
- inhibition [4]: 29%
- inhibition zone (IZ) (Escherichia coli [15]): 20 mm
- IC50 [12]: 6.1 µM
- inhibition zone (IZ) (Escherichia coli [16]): 14 mm
- inhibition [6]: 70%
- IC50 (Malate dehydrogenase [7]): 3.4 µM
- logP [14]: 1.8
- IC50 [8]: 3.8 µM

Structure (SMILES): Cc1ccc(Oc2ccc(NC(=O)CN3C(=O)/C(=C/c4ccc(O)c(O)c4)SC3=S)cc2)cc1
- inhibition [9]: < 5%
- inhibition [3]: 10%
- inhibition [17]: < 5%
- inhibition [4]: 30%
- inhibition [18]: 53%
- inhibition [6]: 38%
- IC50 (Malate dehydrogenase [7]): 0.4 µM
- IC50 [8]: 4.1 µM

— ChEMBL document CHEMBL3352327, “Catechol-rhodanine derivatives: Specific and promiscuous inhibitors of Escherichia coli deoxyxylulose phosphate reductoisomerase (DXR)” (Bioorg Med Chem, 2014)
